Test [1] deals with Escherichia coli. Description: Antimicrobial activity against Escherichia coli 2062717 B-P isolated from patient with pyelonephritis assessed as >3-log reduction in urinary bacterial titer after 16 hrs. The class given is functional, Urine. The method, boiled down: (§1)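 Patient urine was collected on day 3 of i.v. therapy (steady state) over 4-h intervals after infusion start, stored at –80°C, and sterile filtered. It was twofold serially diluted (1:0 to 1:131,072) in the patient's own pre-dose drug-free urine, inoculated to 1.0 x 10^6–9.5 x 10^6 CFU/ml, and incubated for 18 h at 37°C. Subcultures were grown on blood agar for 24 h. The UBT is the reciprocal of the highest dilution giving >99.9% kill.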

Test [2] deals with Escherichia coli. Briefly: Antimicrobial activity against Escherichia coli 2297257 B-W isolated from patient with pyelonephritis assessed as >3-log reduction in urinary bacterial titer after 12 hrs. The class given is functional, Urine.
Test [3] has as its system Enterococcus faecalis. Briefly: Antimicrobial activity against Enterococcus faecalis 2215770 B-T isolated from patient with pyelonephritis assessed as >3-log reduction in urinary bacterial titer after 20 hrs. In kind it is functional, Urine. The method, boiled down:
(§2)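 Urine was collected before dosing and on day 3 of i.v. therapy (steady state), in 4-h intervals from infusion start (0–4 to 20–24 h), stored at −80°C and sterile filtered. It was serially diluted twofold (1:0 to 1:131,072) in the patient's drug-free pre-dose urine. Microdilution used an inoculum of 1.0 x 10^6–9.5 x 10^6 CFU/ml, incubated 18 h at 37°C, then subcultured 24 h on blood agar. The endpoint was >99.9% kill, reported as reciprocal titer.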

Test [4] deals with Escherichia coli. Briefly: Antimicrobial activity against Escherichia coli 1889645 B-I isolated from patient with pyelonephritis by Etest. In kind it is functional.
The test system of test [5] is Escherichia coli. Description: Antimicrobial activity against Escherichia coli 1949825 B-K isolated from patient with pyelonephritis by Etest. The class given is functional.
The subject of test [6] is Escherichia coli. Briefly: Antimicrobial activity against Escherichia coli 1949825 B-K isolated from patient with pyelonephritis assessed as >3-log reduction in urinary bacterial titer after 12 hrs. In kind it is functional, Urine. Summed up: as §1
For test [7], the system named is Escherichia coli. Description: Antimicrobial activity against Escherichia coli 1889646 B-F isolated from patient with pyelonephritis assessed as >3-log reduction in urinary bacterial titer after 20 hrs. The class given is functional, Urine. The method, boiled down:
(§3)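 Urine was collected on day 3 of i.v. therapy (steady state) over 4-h intervals from infusion start (0–4 to 20–24 h), stored at –80°C and sterile filtered. It was serially diluted twofold (1:0 up to 1:131,072) in the patient's own pre-dose drug-free urine. Microdilution used a final inoculum of 1.0 x 10^6 to 9.5 x 10^6 CFU/ml, incubated 18 h at 37°C in air. 10 µl was subcultured onto 5% blood Columbia agar for 24 h at 37°C. The bactericidal endpoint was >99.9% (>3-log) kill, reported as a reciprocal titer.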

In test [8] the test system is Escherichia coli. Description: Antimicrobial activity against Escherichia coli 1889645 B-I isolated from patient with pyelonephritis assessed as >3-log reduction in urinary bacterial titer after 24 hrs. The class given is functional, Urine. Summed up:
as §3

The subject of test [9] is Escherichia coli. Briefly: Antimicrobial activity against Escherichia coli 2297257 B-W isolated from patient with pyelonephritis assessed as >3-log reduction in urinary bacterial titer after 16 hrs. The class given is functional, Urine.
The subject of test [10] is Escherichia coli. Briefly: Antimicrobial activity against Escherichia coli 1949825 B-K isolated from patient with pyelonephritis assessed as >3-log reduction in urinary bacterial titer after 24 hrs. In kind it is functional, Urine. Summed up:
as §1

The subject of test [11] is Escherichia coli. Description: Antimicrobial activity against Escherichia coli 1949826 B-L isolated from patient with pyelonephritis assessed as >3-log reduction in urinary bacterial titer after 12 hrs. In kind it is functional, Urine. The method, boiled down:
as §1

The nature of test [12]: T>MIC in Pseudomonas aeruginosa infected in thigh of neutropenic mouse at 500 mg/kg, iv administered every 8 hrs. In kind it is functional.
Test [13] relates to Escherichia coli. Briefly: Antimicrobial activity against Escherichia coli 1780063 B-A isolated from patient with pyelonephritis assessed as >3-log reduction in urinary bacterial titer after 16 hrs. In kind it is functional, Urine. Summed up: as §2
The test system of test [14] is Escherichia coli. Description: Antimicrobial activity against Escherichia coli 1821385 B-C isolated from patient with pyelonephritis assessed as >3-log reduction in urinary bacterial titer after 16 hrs. In kind it is functional, Urine. The method, boiled down:
as §3

The subject of test [15] is Escherichia coli. Briefly: Antimicrobial activity against Escherichia coli 1821386 B-D isolated from patient with pyelonephritis by Etest. The class given is functional.
Test [16] relates to Serratia marcescens. Description: Antimicrobial activity against Serratia marcescens 2297260 B-U isolated from patient with pyelonephritis assessed as >3-log reduction in urinary bacterial titer after 4 hrs. In kind it is functional, Urine.
The test system of test [17] is Pseudomonas aeruginosa. Description: Antimicrobial activity against Pseudomonas aeruginosa 1821383 B-E isolated from patient with pyelonephritis assessed as >3-log reduction in urinary bacterial titer after 24 hrs. In kind it is functional, Urine.
The test system of test [18] is Staphylococcus epidermidis. Briefly: Antimicrobial activity against Staphylococcus epidermidis 2297262-9 B-V isolated from patient with pyelonephritis assessed as >3-log reduction in urinary bacterial titer after 8 hrs. In kind it is functional, Urine.
Test [19] deals with Pseudomonas aeruginosa. Briefly: Antimicrobial activity against Pseudomonas aeruginosa 2062713 B-Q isolated from patient with pyelonephritis assessed as >3-log reduction in urinary bacterial titer after 24 hrs. The class given is functional, Urine.
Test [20] deals with Escherichia coli. Description: Antimicrobial activity against Escherichia coli 1780064 A-X isolated from patient with pyelonephritis assessed as >3-log reduction in urinary bacterial titer after 16 hrs. In kind it is functional, Urine. The method, boiled down: as §2
In test [21] the test system is Pseudomonas aeruginosa. Description: Antimicrobial activity against Pseudomonas aeruginosa 1821383 B-E isolated from patient with pyelonephritis assessed as >3-log reduction in urinary bacterial titer after 20 hrs. The class given is functional, Urine.
Test [22] concerns Escherichia coli. Description: Antimicrobial activity against Escherichia coli 1780064 A-X isolated from patient with pyelonephritis assessed as >3-log reduction in urinary bacterial titer after 24 hrs. In kind it is functional, Urine. Summed up: as §3
For test [23], the system named is Staphylococcus aureus. Description: Antimicrobial activity against Staphylococcus aureus 1889640 A-Z isolated from patient with pyelonephritis by Etest. The class given is functional.
Test [24] relates to Escherichia coli. Description: Antimicrobial activity against Escherichia coli 2062716 B-R isolated from patient with pyelonephritis assessed as >3-log reduction in urinary bacterial titer after 4 hrs. The class given is functional, Urine. Summed up: as §1
In test [25] the test system is Enterococcus faecalis. Description: Antimicrobial activity against Enterococcus faecalis 2297262-10 B-V isolated from patient with pyelonephritis by Etest. In kind it is functional.
For test [26], the system named is Escherichia coli. Briefly: Antimicrobial activity against Escherichia coli 1889647 B-H isolated from patient with pyelonephritis assessed as >3-log reduction in urinary bacterial titer after 24 hrs. In kind it is functional, Urine. The method, boiled down:
as §3

The test system of test [27] is Enterococcus faecalis. Briefly: Antimicrobial activity against Enterococcus faecalis 2215767-10 B-S isolated from patient with pyelonephritis assessed as >3-log reduction in urinary bacterial titer after 4 hrs. The class given is functional, Urine. Summed up:
as §2

Test [28] has as its system Escherichia coli. Briefly: Antimicrobial activity against Escherichia coli 2062716 B-R isolated from patient with pyelonephritis assessed as >3-log reduction in urinary bacterial titer after 16 hrs. The class given is functional, Urine. Summed up:
as §1

Test [29] deals with Escherichia coli. Description: Antimicrobial activity against Escherichia coli 1821386 B-D isolated from patient with pyelonephritis assessed as >3-log reduction in urinary bacterial titer after 12 hrs. The class given is functional, Urine. Summed up: as §3
Test [30] concerns Staphylococcus epidermidis. Description: Antimicrobial activity against Staphylococcus epidermidis 2297262-9 B-V isolated from patient with pyelonephritis by Etest. The class given is functional.
The test system of test [31] is Staphylococcus epidermidis. Briefly: Antimicrobial activity against Staphylococcus epidermidis 2297262-9 B-V isolated from patient with pyelonephritis assessed as >3-log reduction in urinary bacterial titer after 12 hrs. In kind it is functional, Urine.
Test [32] relates to Staphylococcus epidermidis. Description: Antimicrobial activity against Staphylococcus epidermidis 2297262-9 B-V isolated from patient with pyelonephritis assessed as >3-log reduction in urinary bacterial titer after 20 hrs. The class given is functional, Urine.
Test [33] deals with Escherichia coli. Description: Antimicrobial activity against Escherichia coli 1780064 A-X isolated from patient with pyelonephritis assessed as >3-log reduction in urinary bacterial titer after 12 hrs. In kind it is functional, Urine. The method, boiled down: as §2
For test [34], the system named is Staphylococcus aureus. Briefly: Antimicrobial activity against Staphylococcus aureus 2215767-9 B-S isolated from patient with pyelonephritis assessed as >3-log reduction in urinary bacterial titer after 16 hrs. In kind it is functional, Urine.
The subject of test [35] is Pseudomonas aeruginosa. Description: Antimicrobial activity against Pseudomonas aeruginosa 1821383 B-E isolated from patient with pyelonephritis assessed as >3-log reduction in urinary bacterial titer after 8 hrs. In kind it is functional, Urine.

Values after ≈ are worked out from the molar mass of the structure shown.

One may read the MIC as the least concentration at which growth counts as inhibited. Lower therefore signals inhibition by little substance. As to `C[C@@H](O)[C@H]1C(=O)N2C(C(=O)O)=C(S[C@@H]3CN[C@H](CNS(N)(=O)=O)C3)[C@H](C)[C@H]12` [DORIPENEM], the urinary bactericidal titer in test [1] was 512 reciprocal titer; in test [2], 16400 reciprocal titer; in [3], 2048 reciprocal titer; in [6], 8192 reciprocal titer; in [7], 65500; in test [8], 4096 reciprocal titer. Moreover, the urinary bactericidal titer was found to be 4096 reciprocal titer in test [9]; 256 reciprocal titer in [10]; 131000 reciprocal titer in test [11]; 1024 reciprocal titer in test [13]; 8192 reciprocal titer in [14]. In addition, the minimal inhibitory concentration (MIC) in [4] and in test [5] was 0.03 µg/mL (≈ 0.0713 µM) throughout. Also, the “fT>MIC” value in test [12] is 20%.
For `C[C@H]1COc2c(N3CCN(C)CC3)c(F)cc3c(=O)c(C(=O)O)cn1c23.C[C@H]1COc2c(N3CCN(C)CC3)c(F)cc3c(=O)c(C(=O)O)cn1c23.O` [LEVOFLOXACIN], the MIC was below 0.03 µg/mL in test [15], 0.06 µg/mL in test [23], above 32 µg/mL in test [25] and above 32 µg/mL in test [30]. Further, the urinary bactericidal titer in test [16] came to 512 reciprocal titer; in [17] it was 16 reciprocal titer; in [18] it was 1 reciprocal titer; in test [19], 2 reciprocal titer; in test [20], 128 reciprocal titer; in test [21], 128 reciprocal titer. Further, the urinary bactericidal titer came out at 128 reciprocal titer in [22]; 1024 reciprocal titer in [24]; 256 reciprocal titer in test [26]; 256 reciprocal titer in test [28]; 2048 reciprocal titer in [29]; 4 reciprocal titer in test [31]. Further, the urinary bactericidal titer in [32] came out at 2 reciprocal titer; in test [33], 256 reciprocal titer; in [34], 0 reciprocal titer; in test [35], 128 reciprocal titer. The Time in test [27] was 0 h.

The values above are taken from ChEMBL document CHEMBL1649151, “Urinary bactericidal activity of Doripenem versus that of levofloxacin in patients with complicated urinary tract infections or pyelonephritis” (Antimicrob Agents Chemother, 2009).
